The values below come from publication PMC3016492 (Cellular and Molecular Life Sciences: CMLS, 2010).

Read-outs that look alike come from different tables or passages of the source. Where only a bound is given, the exact number is not on record here.

For test [1], the target named is T1, MK5 (Homo sapiens, UniProt Q8IW41).
T1 sequence (Q8IW41 1-473): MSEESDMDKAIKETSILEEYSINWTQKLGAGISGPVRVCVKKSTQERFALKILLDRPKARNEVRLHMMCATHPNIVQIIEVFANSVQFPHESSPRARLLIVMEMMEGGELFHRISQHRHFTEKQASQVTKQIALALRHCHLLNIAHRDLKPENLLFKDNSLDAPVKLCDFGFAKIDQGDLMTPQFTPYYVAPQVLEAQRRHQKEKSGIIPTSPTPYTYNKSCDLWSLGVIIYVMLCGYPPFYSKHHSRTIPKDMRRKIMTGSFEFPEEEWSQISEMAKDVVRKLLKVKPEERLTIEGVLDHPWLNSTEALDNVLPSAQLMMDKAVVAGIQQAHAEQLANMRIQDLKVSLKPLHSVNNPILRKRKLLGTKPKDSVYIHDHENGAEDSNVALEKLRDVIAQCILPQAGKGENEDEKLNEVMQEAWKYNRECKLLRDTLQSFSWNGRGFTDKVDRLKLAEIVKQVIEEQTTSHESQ
Description: MK5 kinase activity against PRAKtide substrate peptide. It is filed as biochemical. Particulars: for inhibition of MK5 enzyme activity (in words): initial screening at 2 mM.

In test [2] the target is T2, DYRK1A (Homo sapiens, UniProt Q13627). The settings on record: 10 μM; cited from earlier work.
The target of test [3] is T1, MK5. Particulars: read-out: IC50 MK5; cited from earlier work.
Test [4] concerns the target T3, PDK1 (Homo sapiens, UniProt O15530).
T3 sequence (O15530 1-556): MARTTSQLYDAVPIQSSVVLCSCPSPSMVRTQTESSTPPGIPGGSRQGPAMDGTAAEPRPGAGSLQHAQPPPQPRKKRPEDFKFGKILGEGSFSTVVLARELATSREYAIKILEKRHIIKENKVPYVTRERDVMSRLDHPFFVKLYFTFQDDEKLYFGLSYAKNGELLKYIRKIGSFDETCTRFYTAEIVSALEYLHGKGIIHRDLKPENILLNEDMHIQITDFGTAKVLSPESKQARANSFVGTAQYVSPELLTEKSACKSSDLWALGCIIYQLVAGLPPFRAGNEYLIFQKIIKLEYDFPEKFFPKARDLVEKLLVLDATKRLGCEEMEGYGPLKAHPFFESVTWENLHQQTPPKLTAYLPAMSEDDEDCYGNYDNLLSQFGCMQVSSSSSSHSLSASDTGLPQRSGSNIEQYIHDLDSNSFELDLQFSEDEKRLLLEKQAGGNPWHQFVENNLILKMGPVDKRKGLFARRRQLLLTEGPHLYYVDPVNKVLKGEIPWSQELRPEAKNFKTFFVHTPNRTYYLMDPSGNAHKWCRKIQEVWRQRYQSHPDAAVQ
Particulars: 10 μM; cited from earlier work.

A further test addresses ERK2 (Homo sapiens, UniProt P28482). The settings on record: 10 μM; cited from earlier work.
A further test has as its system ROCK-II. Particulars: 10 μM; cited from earlier work.
Test [5] deals with T1, MK5. The settings on record: read-out: IC50 MK5; cited from earlier work. The source holds these as a separate data set.
For the next test, the system named is p38δ. The settings on record: 10 μM; cited from earlier work.
The subject of the next test is PHK. The settings on record: 10 μM; cited from earlier work.
The next test relates to GSK3β. Particulars: 10 μM; cited from earlier work.
A further test deals with ERK8. The settings on record: 10 μM; cited from earlier work.
The test system of the next test is PKB2. Particulars: 10 μM; cited from earlier work.
For a further test, the system named is smMLCK. Particulars: 10 μM; cited from earlier work.
Test [6] concerns the target T3, PDK1. Particulars: 10 μM; cited from earlier work. The source holds these as a separate data set.
A further test concerns the target PLK1 (Homo sapiens, UniProt P53350). The settings on record: 10 μM; cited from earlier work.
In another test the test system is p70^S6K. The settings on record: 10 μM; cited from earlier work.
The subject of a further test is IKKβ. The settings on record: 10 μM; cited from earlier work.
The next test relates to Aurora B. Particulars: 10 μM; cited from earlier work.
A further test deals with RSK2. The settings on record: 10 μM; cited from earlier work.
A further test concerns the target MK3 (Homo sapiens, UniProt Q16644). The settings on record: 10 μM; cited from earlier work.
For test [7], the target named is T2, DYRK1A. Particulars: 10 μM; cited from earlier work. The source holds these as a separate data set.
The target of a further test is PKA (Homo sapiens, UniProt P17612). The settings on record: 10 μM; cited from earlier work.
For another test, the system named is MSK1. The settings on record: 10 μM; cited from earlier work.
The test system of test [8] is PKA-induced nuclear export of MK5. Description: PKA-induced nuclear export of EGFP-MK5 in PC12 cells. It is filed as cell-based. The settings on record: 10 μM forskolin, 30 min, no compound 11, untreated control 6%. The essentials: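 PC12 cells were grown in F-12K with 2 mM L-glutamine, 1.5 g/l sodium bicarbonate, 15% horse serum, 2.5% fetal calf serum, penicillin and streptomycin. They were transfected with EGFP-MK5 by nucleofection, then left untreated or pretreated with 20 μM test compound. Next came 10 μM forskolin for 30 min. Cells were fixed in 4% formaldehyde for 10 min and washed in PBS. Several hundred cells were scored by confocal microscopy for nuclear plus cytosolic EGFP-MK5.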

PLK1, sequence (P53350 whole entry): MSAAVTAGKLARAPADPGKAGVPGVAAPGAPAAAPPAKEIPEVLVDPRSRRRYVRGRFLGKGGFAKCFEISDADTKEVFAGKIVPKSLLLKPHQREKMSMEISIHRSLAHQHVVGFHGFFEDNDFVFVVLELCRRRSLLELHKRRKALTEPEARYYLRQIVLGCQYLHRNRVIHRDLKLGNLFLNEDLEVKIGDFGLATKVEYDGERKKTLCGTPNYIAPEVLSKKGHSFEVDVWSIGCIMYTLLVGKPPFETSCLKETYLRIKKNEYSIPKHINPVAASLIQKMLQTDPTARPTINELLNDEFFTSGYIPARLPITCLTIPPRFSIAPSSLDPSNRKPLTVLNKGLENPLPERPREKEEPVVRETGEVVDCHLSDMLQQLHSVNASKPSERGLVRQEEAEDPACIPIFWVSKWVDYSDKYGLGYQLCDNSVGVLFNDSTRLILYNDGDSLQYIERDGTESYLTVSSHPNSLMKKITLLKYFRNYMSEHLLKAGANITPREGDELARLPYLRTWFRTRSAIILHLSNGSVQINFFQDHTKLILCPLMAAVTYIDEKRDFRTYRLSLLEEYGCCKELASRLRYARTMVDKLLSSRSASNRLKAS
MK3, sequence (Q16644 whole entry, species assumed): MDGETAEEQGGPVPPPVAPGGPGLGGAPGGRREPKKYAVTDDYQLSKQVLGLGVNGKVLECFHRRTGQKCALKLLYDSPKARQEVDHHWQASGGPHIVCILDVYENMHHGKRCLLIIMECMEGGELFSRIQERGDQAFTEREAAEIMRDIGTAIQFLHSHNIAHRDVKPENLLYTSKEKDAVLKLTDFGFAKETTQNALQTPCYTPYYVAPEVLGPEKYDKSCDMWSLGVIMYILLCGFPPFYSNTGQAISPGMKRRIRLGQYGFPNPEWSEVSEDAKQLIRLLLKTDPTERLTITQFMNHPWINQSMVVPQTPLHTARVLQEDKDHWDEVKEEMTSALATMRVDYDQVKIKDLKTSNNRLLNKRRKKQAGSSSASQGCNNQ
ERK2, sequence (P28482 whole entry): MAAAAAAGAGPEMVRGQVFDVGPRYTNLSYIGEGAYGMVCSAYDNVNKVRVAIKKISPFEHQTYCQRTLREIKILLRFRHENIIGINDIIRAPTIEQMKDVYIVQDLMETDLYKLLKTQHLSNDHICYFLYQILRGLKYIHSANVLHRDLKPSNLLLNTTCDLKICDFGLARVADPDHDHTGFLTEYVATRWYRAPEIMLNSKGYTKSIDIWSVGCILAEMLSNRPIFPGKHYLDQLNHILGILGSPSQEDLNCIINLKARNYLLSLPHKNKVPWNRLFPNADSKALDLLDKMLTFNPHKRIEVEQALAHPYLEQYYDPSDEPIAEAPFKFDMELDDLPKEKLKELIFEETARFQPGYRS

As to `CCN1C[C@]2(COC)[C@H](O)C[C@H](OC)[C@@]34[C@@H]5C[C@@]6(O)[C@H](OC(=O)c7ccccc7)[C@@H]5[C@@](OC(C)=O)([C@@H]([C@H](OC)[C@H]23)[C@@H]14)[C@@H](O)[C@@H]6OC` [Compound 6, aconitine], the “inhibition of MK5 enzyme activity (in words)” value against MK5 [1] is “completely blocked”.

One may read the Ki as a dissociation constant, usually derived from enzyme kinetics or from competition with a known ligand. On to `CCN1C[C@]2(COC)[C@H](O)C[C@H](OC)[C@]34C1[C@H]([C@H](OC)[C@H]23)[C@]1(O)[C@H]2[C@@H](O)[C@](O)(C[C@H]24)[C@@H](OC)[C@@H]1O` [Compound 8, aconine], for which, at MK5 [1], the affinity, expressed as Ki, was 301 µM and the “inhibition of MK5 enzyme activity (in words)” value is given as “completely blocked”. In addition, the “IC50 MK5 (in words)” value at MK5 [1] (dose-response, PRAKtide substrate) is on record as “in the mM range”. For the same molecule, on MK5 [1] (varying ATP concentrations, Lineweaver-Burk), the “mode of inhibition against ATP” value is “ATP-competitive”.

As usually defined, the IC50 is the concentration that inhibits the measured activity by half. As for `O=C(O[C@@H]1Cc2c(O)cc(O)cc2O[C@@H]1c1cc(O)c(O)c(O)c1)c1cc(O)c(O)c(O)c1` [EGCG, epigallocatechin gallate], on DYRK1A [2], the “inhibition of in vitro kinase activity of DYRK1A” value was ~ 90%. The IC50 on MK5 [3] is below 10 µM. Also, at PDK1 [4], the “inhibition of in vitro kinase activity of PDK1” value is recorded as ~ 90%. Moreover, the “inhibition of in vitro kinase activity of ERK2” value on ERK2 is ~ 90%. Besides, in the test on ROCK-II, the “inhibition of in vitro kinase activity of ROCK-II” value was ~ 90%.

Consider `COc1ccc(C=CC(=O)c2c(O)cc(OC)cc2OC)cc1` [flavokavain A], for which the IC50 on MK5 [5] is 10 µM. Moreover, in the test with p38δ, the “inhibition of p38δ” value is 40–70%. Besides, in the test on PHK, the “inhibition of PHK” value is listed as 40–70%. Also, the “inhibition of GSK3β” value in the test with GSK3β is 40–70%. The “inhibition of ERK8” value with ERK8 is 40–70%. Further, in the test with PKB2, the “inhibition of PKB2” value is listed as 40–70%. In addition, the “inhibition of smMLCK” value in the test on smMLCK is 40–70%. For the same molecule, the “inhibition of PDK1” value on PDK1 [6] is on record as 40–70%. For the same molecule, the “inhibition of PLK1” value on PLK1 is reported as 40–70%. Besides, the “inhibition of p70^S6K” value in the test with p70^S6K is recorded as 40–70%. The “inhibition of IKKβ (in words, relative to MK5)” value in the test on IKKβ is given as “more or to a similar extent”. Moreover, the “inhibition of Aurora B (in words, relative to MK5)” value in the test on Aurora B is “more or to a similar extent”. The “inhibition of RSK2” value with RSK2 is on record as 40–70%. The “inhibition of MK3 (in words, relative to MK5)” value on MK3 was “more or to a similar extent”. The “inhibition of DYRK1A (in words, relative to MK5)” value at DYRK1A [7] was “more or to a similar extent”. Besides, the “inhibition of PKA” value on PKA is listed as 40–70%. The “inhibition of MSK1” value in the test with MSK1 is given as 40–70%.

For the molecule `C=C[C@@]1(C)CC(=O)[C@]2(O)[C@@]3(C)[C@@H](O)CCC(C)(C)[C@@H]3[C@H](O)[C@H](OC(C)=O)[C@@]2(C)O1` [forskolin], the “cells displaying both nuclear and cytosolic EGFP-MK5” value is listed as “approximately 84%” in test [8] and 84% in test [8] (listed as Forskolin).
